Source: ChEMBL document CHEMBL1687716, “Pharmacokinetics of L-arginine in adults with moderately severe malaria” (Antimicrob Agents Chemother, 2008)

Legend:
Homo sapiens [1] = assay: Toxicity in patient with severe malaria assessed as effect on pulse rate at 3 to 12 g, iv for 30 mins via infusion pump measured after drug infusion; type: organism-based; details: in vivo, 0.5 h
Homo sapiens [2] = assay: Toxicity in patient with severe malaria assessed as pain at drug infusion site at 3 to 12 g, iv for 30 mins via infusion pump; type: organism-based; details: in vivo, 0.5 h
Homo sapiens [3] = assay: Toxicity in patient with severe malaria assessed as decrease of diastolic blood pressure at 3 to 6 g, iv for 30 mins via infusion pump; type: organism-based, Artery; details: in vivo, 0.5 h
Summary of the method: (§1)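 In adults with malaria on IV quinine, 10 per dose, systolic and diastolic blood pressure were recorded at baseline and immediately at the end of a 30-min IV L-arginine infusion (in saline, 10% or less). They were followed afterward to check return to baseline. Mean change was given with 95% CI and P value.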

Homo sapiens [4] = assay: Toxicity in patient with severe malaria assessed as effect on respiratory rate at 3 to 12 g, iv for 30 mins via infusion pump measured during drug infusion; type: organism-based; details: in vivo, 0.5 h
[5] = Terminal half life in patient with severe malaria administered as iv for 30 mins via infusion pump; type: ADME, organism-based; details: human, in vivo, read-out: beta t1/2 (converted)
Summary of the method: (§2)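 Half-lives came from a population model fitted in NONMEM (FOCE with interaction) to plasma HPLC levels from infused patients and from patients not given L-arginine. The model was two-compartment linear with first-order elimination and combined proportional and additive residual error. Baseline and natural recovery were fitted by a second-order polynomial. CV% was estimated by simulation assuming a log-normal distribution.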

[6] = Primary phase half life in patient with severe malaria administered as iv for 30 mins via infusion pump; type: ADME, organism-based; details: human, in vivo, read-out: alphat1/2; summary of the method: as §2
[7] = Plasma concentration in patient with severe malaria at 6 g, iv for 30 mins via infusion pump; type: ADME, organism-based; details: human
Summary of the method: (§3)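 Adults with moderately severe malaria, all on IV quinine, were placed in groups of 10 per dose. L-arginine was diluted in normal saline to 10% or less and given IV through an antecubital cannula over 30 min. Plasma was taken at 8–11 time points up to 24 h, separated within 30 min and stored at −70°C. Samples were ethanol-deproteinized with norleucine as internal standard, AccQFluor-derivatized and measured by HPLC. Peak was taken after the end of infusion.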

[8] = Plasma concentration in patient with severe malaria at 3 g, iv for 30 mins via infusion pump; type: ADME, organism-based; details: human; summary of the method: as §3
Homo sapiens [9] = assay: Toxicity in patient with severe malaria assessed as decrease of systolic blood pressure at 3 to 6 g, iv for 30 mins via infusion pump; type: organism-based, Artery; details: in vivo, 0.5 h; summary of the method: as §1
Homo sapiens [10] = assay: Toxicity in patient with severe malaria assessed as decrease of diastolic blood pressure at 12 g, iv for 30 mins via infusion pump; type: organism-based, Artery; details: in vivo, 0.5 h; summary of the method: as §1
[11] = Plasma concentration in patient with severe malaria at 12 g, iv for 30 mins via infusion pump; type: ADME, organism-based; details: human; summary of the method: as §3
Homo sapiens [12] = assay: Toxicity in patient with severe malaria assessed as effect on respiratory rate at 3 to 12 g, iv for 30 mins via infusion pump measured after drug infusion; type: organism-based; details: in vivo, 0.5 h
Homo sapiens [13] = assay: Toxicity in patient with severe malaria assessed as inflammation at 3 to 12 g, iv for 30 mins via infusion pump; type: organism-based; details: in vivo, 0.5 h
Homo sapiens [14] = assay: Toxicity in patient with severe malaria assessed as decrease of systolic blood pressure at 12 g, iv for 30 mins via infusion pump; type: organism-based, Artery; details: in vivo, 0.5 h; summary of the method: as §1
Homo sapiens [15] = assay: Toxicity in patient with severe malaria assessed as effect on pulse rate at 3 to 12 g, iv for 30 mins via infusion pump measured during drug infusion; type: organism-based; details: in vivo, 0.5 h

SMILES: N=C(N)NCCC[C@H](N)C(=O)O [ARGININE]
- Activity (Homo sapiens [1]): Non-toxic
- Activity (Homo sapiens [2]): Non-toxic
- Activity (Homo sapiens [3]): Non-toxic
- Activity (Homo sapiens [4]): Non-toxic
- half-life [5]: 3.75 h
- half-life [6]: 0.25 h
- concentration at 0.5 h [7]: 809 µM
- concentration at 0.5 h [8]: 288 µM
- Activity (Homo sapiens [9]): Non-toxic
- Activity (Homo sapiens [10]): 5 mmHg
- concentration at 0.5 h [11]: 1310 µM
- Activity (Homo sapiens [12]): Non-toxic
- Activity (Homo sapiens [13]): Non-toxic
- Activity (Homo sapiens [14]): 5 mmHg
- Activity (Homo sapiens [15]): Non-toxic
